In ChEMBL document CHEMBL1773012, “Synthesis, spectral, crystal structure and in vitro antimicrobial evaluation of imidazole/benzotriazole substituted piperidin-4-one derivatives” (2011):
Converted amounts (≈) assume the structure as drawn. The source made the active and inactive calls. The calls are words filed in the database; no cut-off is given here.

How the values were obtained:
Staphylococcus aureus = assay: Antimicrobial activity against Staphylococcus aureus ATCC 25930 after 24 hrs by two fold serial dilution method; assay type: functional
Procedure, shortened: (§1)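 Nutrient broth two-fold serial dilution. Inoculum was seeded NB prepared from 24 h nutrient-agar cultures grown at 37 ± 1 °C and adjusted with sterile saline to 1×10⁴–10⁵ CFU. Compounds and reference drugs were tested at 200, 100, 50, 25, 12.5 and 6.25. Tubes were incubated in a BOD incubator, and MIC was read visually after 24 h.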

Bacillus subtilis = assay: Antimicrobial activity against Bacillus subtilis ATCC 530 after 24 hrs by two fold serial dilution method; assay type: functional; procedure, shortened: as §1
Escherichia coli = assay: Antimicrobial activity against Escherichia coli ATCC 26032 after 24 hrs by two fold serial dilution method; assay type: functional; settings: ATCC 26032, 24 h; procedure, shortened: as §1
Klebsiella pneumoniae = assay: Antimicrobial activity against Klebsiella pneumoniae ATCC 16425 after 24 hrs by two fold serial dilution method; assay type: functional; procedure, shortened: as §1
Cryptococcus neoformans = assay: Antimicrobial activity against Cryptococcus neoformans ATCC 3235 after 72 to 96 hrs by two fold serial dilution method; assay type: functional
Procedure, shortened: (§2)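 Two-fold serial dilution in Sabouraud dextrose broth. Spores from 24 h to 7-day-old Sabouraud agar slant cultures were suspended in SDB. Compounds and reference drugs were tested at 200, 100, 50, 25, 12.5 and 6.25. Tubes were incubated in a BOD incubator, and MIC was recorded visually after 72–96 h.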

Rhizopus = assay: Antimicrobial activity against Rhizopus sp. ATCC 2842 after 72 to 96 hrs by two fold serial dilution method; assay type: functional; procedure, shortened: as §2
Aspergillus niger = assay: Antimicrobial activity against Aspergillus niger ATCC 635 after 72 to 96 hrs by two fold serial dilution method; assay type: functional; procedure, shortened: as §2
Aspergillus flavus = assay: Antimicrobial activity against Aspergillus flavus ATCC 525 after 72 to 96 hrs by two fold serial dilution method; assay type: functional; procedure, shortened: as §2
Candida albicans = assay: Antimicrobial activity against Candida albicans ATCC 3430 by two fold serial dilution method; assay type: functional
Procedure, shortened: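 Sabouraud dextrose broth two-fold serial dilution. Cells or spores from 24 h to 7-day-old Sabouraud agar slant cultures were suspended in SDB. Test and reference agents were tested at 200, 100, 50, 25, 12.5 and 6.25. Tubes were incubated in a BOD incubator, with MIC read by visual observation.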

Salmonella typhi = assay: Antimicrobial activity against Salmonella typhi ATCC 25021 after 24 hrs by two fold serial dilution method; assay type: functional, Salmonella enterica subsp. enterica serovar Typhi; settings: Salmonella enterica, ATCC 25021, 24 h
Procedure, shortened: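 Two-fold serial dilution in nutrient broth. Seeded broth was made from 24 h bacterial cultures on nutrient agar grown at 37 ± 1 °C, and the suspension was adjusted with sterile saline to 1×10⁴–10⁵ CFU. Compounds and reference drugs were tested at 200, 100, 50, 25, 12.5 and 6.25. Tubes were incubated in a BOD incubator, and the MIC was read visually after 24 h.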

CC1C(=O)C(C)C(c2cccc(F)c2)N(C(=O)Cn2nnc3ccccc32)C1c1cccc(F)c1 (centres undefined)
MIC (Staphylococcus aureus; ATCC 25930, 24 h): 50 µg/mL (≈ 105 µM)
MIC (Bacillus subtilis; ATCC 530, 24 h): 25 µg/mL (≈ 52.7 µM)
MIC (Escherichia coli): 50 µg/mL (≈ 105 µM)
MIC (Klebsiella pneumoniae; ATCC 16425, 24 h): 25 µg/mL (≈ 52.7 µM)
MIC (Cryptococcus neoformans): 100 µg/mL (≈ 211 µM)
MIC (Rhizopus): 100 µg/mL (≈ 211 µM)
MIC (Aspergillus niger): 200 µg/mL (≈ 421 µM)
MIC (Aspergillus flavus): 200 µg/mL (≈ 421 µM)
MIC (Candida albicans): inactive

CN[C@@H]1[C@H](O[C@H]2[C@H](O[C@H]3[C@H](O)[C@@H](O)[C@H](N=C(N)N)[C@@H](O)[C@@H]3N=C(N)N)O[C@@H](C)[C@]2(O)C=O)O[C@@H](CO)[C@H](O)[C@H]1O [STREPTOMYCIN]
MIC (Staphylococcus aureus; ATCC 25930, 24 h): 50 µg/mL (≈ 86 µM)
MIC (Bacillus subtilis; ATCC 530, 24 h): 12.5 µg/mL (≈ 21.5 µM)
MIC (Salmonella typhi): 50 µg/mL (≈ 86 µM)
MIC (Escherichia coli): 12.5 µg/mL (≈ 21.5 µM)
MIC (Klebsiella pneumoniae; ATCC 16425, 24 h): 25 µg/mL (≈ 43 µM)

COc1ccc(C2C(C)C(=O)C(C)C(c3ccc(OC)cc3)N2C(=O)Cn2ccnc2)cc1 (centres undefined)
MIC (Staphylococcus aureus; ATCC 25930, 24 h): 100 µg/mL (≈ 223 µM)
MIC (Bacillus subtilis; ATCC 530, 24 h): 50 µg/mL (≈ 112 µM)
MIC (Salmonella typhi): 100 µg/mL (≈ 223 µM)
MIC (Escherichia coli): 25 µg/mL (≈ 55.9 µM)
MIC (Klebsiella pneumoniae; ATCC 16425, 24 h): 200 µg/mL (≈ 447 µM)
MIC (Cryptococcus neoformans): 50 µg/mL (≈ 112 µM)
MIC (Rhizopus): 100 µg/mL (≈ 223 µM)
MIC (Aspergillus niger): inactive
MIC (Aspergillus flavus): 100 µg/mL (≈ 223 µM)
MIC (Candida albicans): 6.25 µg/mL (≈ 14 µM)

C[C@@H]1[C@H](O)[C@@H](C)/C=C/C=C/C=C/C=C/C=C/C=C/C=C/[C@H](O[C@@H]2O[C@H](C)[C@@H](O)[C@H](N)[C@@H]2O)C[C@@H]2O[C@](O)(C[C@@H](O)C[C@@H](O)[C@H](O)CC[C@@H](O)C[C@@H](O)CC(=O)O[C@H]1C)C[C@H](O)[C@H]2C(=O)O [AMPHOTERICIN B]
MIC (Cryptococcus neoformans): 25 µg/mL (≈ 27.1 µM)
MIC (Rhizopus): 25 µg/mL (≈ 27.1 µM)
MIC (Aspergillus niger): 50 µg/mL (≈ 54.1 µM)
MIC (Aspergillus flavus): 50 µg/mL (≈ 54.1 µM)
MIC (Candida albicans): 25 µg/mL (≈ 27.1 µM)

CC1C(=O)C(C)C(c2cccc(F)c2)N(C(=O)Cn2ccnc2)C1c1cccc(F)c1 (centres undefined)
MIC (Staphylococcus aureus; ATCC 25930, 24 h): 50 µg/mL (≈ 118 µM)
MIC (Bacillus subtilis): inactive
MIC (Salmonella typhi): 50 µg/mL (≈ 118 µM)
MIC (Escherichia coli): 200 µg/mL (≈ 472 µM)
MIC (Klebsiella pneumoniae; ATCC 16425, 24 h): 200 µg/mL (≈ 472 µM)
MIC (Cryptococcus neoformans): 6.25 µg/mL (≈ 14.8 µM)
MIC (Rhizopus): 25 µg/mL (≈ 59 µM)
MIC (Aspergillus niger): 100 µg/mL (≈ 236 µM)
MIC (Aspergillus flavus): inactive
MIC (Candida albicans): 50 µg/mL (≈ 118 µM)

CC1C(=O)C(C)C(c2ccccc2)N(C(=O)Cn2ccnc2)C1c1ccccc1 (centres undefined)
MIC (Staphylococcus aureus): inactive
MIC (Bacillus subtilis; ATCC 530, 24 h): 100 µg/mL (≈ 258 µM)
MIC (Salmonella typhi): 100 µg/mL (≈ 258 µM)
MIC (Escherichia coli): 6.25 µg/mL (≈ 16.1 µM)
MIC (Klebsiella pneumoniae; ATCC 16425, 24 h): 100 µg/mL (≈ 258 µM)
MIC (Cryptococcus neoformans): 100 µg/mL (≈ 258 µM)
MIC (Rhizopus): 200 µg/mL (≈ 516 µM)
MIC (Aspergillus niger): 100 µg/mL (≈ 258 µM)
MIC (Aspergillus flavus): 100 µg/mL (≈ 258 µM)
MIC (Candida albicans): inactive

CC1C(=O)CC(c2ccccc2)N(C(=O)Cn2ccnc2)C1c1ccccc1 (centres undefined)
MIC (Staphylococcus aureus; ATCC 25930, 24 h): 100 µg/mL (≈ 268 µM)
MIC (Bacillus subtilis; ATCC 530, 24 h): 25 µg/mL (≈ 66.9 µM)
MIC (Salmonella typhi): 200 µg/mL (≈ 536 µM)
MIC (Escherichia coli): 100 µg/mL (≈ 268 µM)
MIC (Klebsiella pneumoniae; ATCC 16425, 24 h): 50 µg/mL (≈ 134 µM)
MIC (Cryptococcus neoformans): 100 µg/mL (≈ 268 µM)
MIC (Rhizopus): 100 µg/mL (≈ 268 µM)
MIC (Aspergillus niger): 200 µg/mL (≈ 536 µM)
MIC (Aspergillus flavus): 100 µg/mL (≈ 268 µM)
MIC (Candida albicans): 100 µg/mL (≈ 268 µM)

CC(C)C1C(=O)CC(c2ccccc2)N(C(=O)Cn2ccnc2)C1c1ccccc1 (centres undefined)
MIC (Staphylococcus aureus; ATCC 25930, 24 h): 100 µg/mL (≈ 249 µM)
MIC (Bacillus subtilis; ATCC 530, 24 h): 12.5 µg/mL (≈ 31.1 µM)
MIC (Salmonella typhi): 25 µg/mL (≈ 62.3 µM)
MIC (Escherichia coli): 100 µg/mL (≈ 249 µM)
MIC (Klebsiella pneumoniae): inactive
MIC (Cryptococcus neoformans): 25 µg/mL (≈ 62.3 µM)
MIC (Rhizopus): 50 µg/mL (≈ 125 µM)
MIC (Aspergillus niger): 12.5 µg/mL (≈ 31.1 µM)
MIC (Aspergillus flavus): 100 µg/mL (≈ 249 µM)
MIC (Candida albicans): 100 µg/mL (≈ 249 µM)

CCC1C(=O)CC(c2ccccc2)N(C(=O)Cn2ccnc2)C1c1ccccc1 (centres undefined)
MIC (Staphylococcus aureus; ATCC 25930, 24 h): 200 µg/mL (≈ 516 µM)
MIC (Bacillus subtilis): inactive
MIC (Salmonella typhi): 200 µg/mL (≈ 516 µM)
MIC (Escherichia coli): 50 µg/mL (≈ 129 µM)
MIC (Klebsiella pneumoniae; ATCC 16425, 24 h): 100 µg/mL (≈ 258 µM)
MIC (Cryptococcus neoformans): 50 µg/mL (≈ 129 µM)
MIC (Rhizopus): 100 µg/mL (≈ 258 µM)
MIC (Aspergillus niger): inactive
MIC (Aspergillus flavus): 200 µg/mL (≈ 516 µM)
MIC (Candida albicans): 200 µg/mL (≈ 516 µM)
